In PubChem BioAssay AID2237 (Johns Hopkins Ion Channel Center, 2010):
Screen size: about 310,000 compounds; about 1,500 (0.48%) were called active.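 Rule for the calls: active = B-score above 5 SD of library B-scores, and initial fluorescence ratio not above library mean plus 5 SD; inactive = the rest.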 What follows is part of a selection rich in actives, with near analogues and random picks from the rest.

molecular target: Short transient receptor potential channel 4 (Mus musculus) (UniProt Q9QUQ5); test: TRPC4 cation channel opening, calcium rise – Fluo4 calcium, HEK293 TRPC4beta/mu-opioid cells, primary screen (AID 2237); conditions: Fluo4 calcium fluorescence, at 10 µM; stronger effect = higher value;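 for B-score: positive B-score marks a calcium rise read as TRPC4 activation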
Procedure, shortened: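 Assay system – TRPC4beta and mu-opioid receptor HEK293 stable cells · Measured by – Fluo4 fluorescence, kinetic · Schedule – dye loading 45 min room temperature, 110 s kinetic read · Read-out – B-scored integrated calcium fluorescence ratio · Controls – buffer and maximal DAMGO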

Sequence of Short transient receptor potential channel 4 (Mus musculus) (Q9QUQ5 whole entry, looked up): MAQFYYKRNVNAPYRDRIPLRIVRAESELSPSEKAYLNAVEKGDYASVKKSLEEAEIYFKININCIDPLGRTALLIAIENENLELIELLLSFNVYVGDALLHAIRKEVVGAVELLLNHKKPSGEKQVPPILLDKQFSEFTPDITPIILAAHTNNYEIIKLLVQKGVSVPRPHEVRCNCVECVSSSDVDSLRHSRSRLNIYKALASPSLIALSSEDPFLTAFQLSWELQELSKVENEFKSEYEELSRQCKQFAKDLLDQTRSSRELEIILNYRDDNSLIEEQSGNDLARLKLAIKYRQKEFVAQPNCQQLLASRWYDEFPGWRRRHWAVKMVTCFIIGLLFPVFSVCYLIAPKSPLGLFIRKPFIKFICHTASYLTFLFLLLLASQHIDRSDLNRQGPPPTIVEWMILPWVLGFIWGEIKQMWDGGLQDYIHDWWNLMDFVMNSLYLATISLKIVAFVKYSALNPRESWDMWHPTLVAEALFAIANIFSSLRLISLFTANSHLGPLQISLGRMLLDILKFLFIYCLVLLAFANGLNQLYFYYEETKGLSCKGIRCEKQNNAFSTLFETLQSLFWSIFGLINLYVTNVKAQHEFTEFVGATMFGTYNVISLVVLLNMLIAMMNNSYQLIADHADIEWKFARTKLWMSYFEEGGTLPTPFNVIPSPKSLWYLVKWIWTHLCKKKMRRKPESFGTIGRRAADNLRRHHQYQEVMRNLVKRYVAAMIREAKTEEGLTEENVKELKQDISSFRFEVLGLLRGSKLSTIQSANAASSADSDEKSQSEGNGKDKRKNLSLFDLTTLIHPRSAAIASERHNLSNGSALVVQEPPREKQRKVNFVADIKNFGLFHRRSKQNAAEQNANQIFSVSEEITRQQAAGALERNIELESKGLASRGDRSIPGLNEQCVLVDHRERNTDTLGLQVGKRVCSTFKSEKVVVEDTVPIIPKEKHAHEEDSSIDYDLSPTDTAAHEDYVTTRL

Row | Compound | B-score
1 | CN(C)CCN(CC1CCCN(Cc2ccccc2F)C1)C(=O)Cc1ccc(F)c(F)c1 (stereo not given) | inactive
2 | COc1ccccc1C1=NCc2nnc(CSC)n2-c2ccc(Cl)cc21 | inactive
3 | O=c1c2ccccc2nc(-c2ccc(Cl)cc2Cl)n1-c1ccncc1 | inactive
4 | CCCCC(=O)N/N=C/c1c(O)n(CC)c(=S)n(CC)c1=O | 103 (active)
5 | Cc1nc2ccccc2c(=O)n1-c1ccc(Cl)cc1Cl | inactive
6 | COc1ccc(C(=O)C2CCCN(Cc3ccc(C)s3)C2)cc1OC (stereo not given) | inactive
7 | CCCCCCCCCCCCn1ccc(=N)cc1 | inactive
8 | C/C(=N/O)c1ccc2ccc3ccccc3c2c1 | inactive
9 | COc1cc(OC)cc(C2(C#N)CCN(C)CC2)c1 | inactive
10 | c1ccc(CCN2CCC3(CC2)OCCO3)cc1 | inactive
11 | O=C(c1cc2nc(-c3ccccc3)cc(-c3ccccc3)n2n1)N1CCC2(CC1)OCCO2 | inactive
12 | CC1C2Cn3c(nc4ccccc43)C1N(C)O2 (stereo not given) | inactive
13 | Cn1c(C(=O)N2CCC(C(=O)N3CCC4(CC3)OCCO4)CC2)cc2sccc21 | inactive
14 | COc1ccc(CNCCc2ccc3c(c2)OCO3)c(OC)c1OC | inactive
15 | CN(C)C(=O)Oc1ccc(NC(=O)N2CCOCC2)cc1 | inactive
16 | Cc1ccc(CN2CCCC(C(=O)c3ccc4c(c3)OCO4)C2)cc1C (stereo not given) | inactive
17 | COC(=O)C1=C(c2cc3ccccc3s2)C[C@@H]2CC[C@H]1N2C(=O)NCc1cccc2ccccc12 | inactive
18 | CC(=C1C(=O)c2ccccc2C1=O)N1CCN(CCN=Cc2c(O)n(C)c(=O)n(C)c2=O)CC1 | inactive
19 | CSc1ccc(C(=O)C2CCCN(Cc3ccn[nH]3)C2)cc1 (stereo not given) | 52 (active)
20 | N#Cc1ccc(Cn2cc(C(=O)c3ccco3)c3ccccc32)cc1 | inactive
21 | Cc1ccnc(-n2c(C)cc(/C=C3\C(=O)NC(=S)N(C)C3=O)c2C)c1 | inactive
22 | CCC1(C)CC(CCNCc2ccc(N(C)C)cc2)(c2ccc(F)cc2)CCO1 (stereo not given) | 114 (active)
23 | O=C1NC(=O)C(C/C=C/c2ccccc2)C(=O)N1 | inactive

Row | Compound | B-score
24 | COc1ccc2c(c1O)-c1cccc3c1[C@@H](C2)N(C)CC3 | inactive
25 | CCN(CC)CCOC(=O)c1cc2cc(COC)ccc2o1 | inactive
26 | c1ccc2sc(N3CCNCC3)nc2c1 | 173 (active)
27 | CCN1CCN(c2nc3c(c(=O)[nH]2)CCC3)CC1 | inactive
28 | COc1ccc(CNCCc2c[nH]c3ccccc23)cc1OC | 88 (active)
29 | CC(=NC1CCN(Cc2ccccc2)CC1)c1c(O)n(C)c(=O)n(C)c1=O | inactive
30 | CC(=O)N(C1=NCCCS1)c1ccccc1F | 44 (active)
31 | CCCCC(=O)N/N=C/c1c(O)n(CCC2=CCCCC2)c(=O)[nH]c1=O | inactive
32 | C[N+]1(C)CCOC(O)(c2ccc(-c3ccc(C4(O)C[N+](C)(C)CCO4)cc3)cc2)C1 (stereo not given) | inactive
33 | c1ccc2sc(C3CCCNC3)nc2c1 (stereo not given) | 159 (active)
34 | COC(=O)C1=C(c2cc3ccccc3s2)C[C@@H]2CC[C@H]1N2C(=O)NCCO | 72 (active)
35 | c1cncc(CNCCc2c[nH]c3ccccc23)c1 | inactive
36 | COc1ccc(N=Cc2c(O)n(C)c(=O)[nH]c2=O)cc1 | inactive
37 | COC(=O)C1=C(c2cc3ccccc3s2)C[C@@H]2CC[C@H]1N2C(=O)NC(C)C | inactive
38 | CCN(CC)C(=O)c1ccc(NC(=O)c2cc(-n3cnnc3)ccc2Cl)cc1 | inactive
39 | COc1ccccc1N=C1SCCCN1C | inactive
40 | c1ccc(CCNC2CCCCCC2)cc1 | inactive
41 | COC(=O)C1=C(c2ccccc2)C[C@@H]2CC[C@H]1N2C(=O)N1CCCCC1 | inactive
42 | Cc1nc2ccccn2c1P(=S)(N1CCCCC1)N1CCCCC1 | 87 (active)
43 | Cc1ccc(Cn2nnnc2CN2CCC(n3nnc4ccccc43)CC2)cc1 | inactive
44 | C=CCN1C(=O)C2(C(C(=O)OCC)=C(N)Oc3c2c(=O)oc2ccccc32)c2ccccc21 (stereo not given) | inactive
45 | CCCCC(=O)N/N=C/c1c(O)n(-c2ccccc2)c(=O)[nH]c1=O | inactive
